Screens: PubChem BioAssay, several laboratories
WT yeast gro inh = growth inhibition of WT strain, primary screen, mitochondrial fusion inhibitor project, WT and mutant strains, chemical genetic; mitochondrial fusion phenotypic screen; 190,000 compounds, 2.1% hits; inhibition, % at 10 µM; in the data active = inhibition above about 58%; tested in S. cerevisiae
Autophagy HCS = autophagy modulators in MEF cells, primary screen, imaging, high-content, MEF GFP-LC3. MEF GFP-LC3 puncta imaging; test concentration mostly 10 µM. calls only at 10 µM (by protocol). 190,000 compounds, 0.98% hits. AID 463193, 2010;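 active = percentage of spot-positive cells more than 3 SD above its plate mean, without a fluorescence outlier flag or 80% toxicity; inconclusive = no clear call, values can overlap the other calls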;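 also: spot-positive cell cutoff set from DMSO-treated cells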
Rad51 HR inh = human RAD51 strand exchange inhibitors, primary screen, biochemical, fluorescence; DNA repair protein RAD51 homolog 1 (Homo sapiens), Q06609; hRad51 DNA strand exchange, fluorescence dequenching; inhibition, % at 10 µM; 200,000 compounds, 0.085% hits;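 active = inhibition above 40% at the single screening dose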;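 also: 0% = DMSO control wells and 100% = blanks with heterologous ssDNA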
Target sequence (Q06609 whole entry, looked up): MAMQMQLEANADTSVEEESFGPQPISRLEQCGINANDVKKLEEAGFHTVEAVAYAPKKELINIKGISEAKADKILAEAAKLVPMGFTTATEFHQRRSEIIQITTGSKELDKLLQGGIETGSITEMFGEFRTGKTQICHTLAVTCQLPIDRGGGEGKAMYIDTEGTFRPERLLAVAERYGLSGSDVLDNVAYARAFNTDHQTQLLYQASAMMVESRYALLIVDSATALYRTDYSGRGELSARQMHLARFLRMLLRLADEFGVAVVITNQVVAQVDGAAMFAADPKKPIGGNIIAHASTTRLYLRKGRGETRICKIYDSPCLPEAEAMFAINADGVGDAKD
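Test system: preformed human Rad51 ssDNA filaments. Compound dosing: single dose, 10 µM final compound. Incubation: filaments 15 min 37 °C, then compound 30 min. Technique: FRET fluorescence dequenching, excitation 485 nm, emission 520 nm. Read-out basis: percent inhibition from fluorescence, normalised to plate control and blank means. Benchmarks: plate controls and plate blanks.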
KCC2 mod = KCC2 cotransporter modulators, thallium flux, primary screen, cell-based, HEK293 KCC2, FluoZin-2 fluorescence, MLSMR | 190,000 compounds, 2.2% hits | AID 1456, 2008 | B-score of Tl+ flux slope (higher = more flux/activation; lower = inhibition) at 10 µM | KCC2 cells, thallium flux FluoZin-2 fluorescence;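 active = thallium flux slope and its plate-corrected score both differing from the plate sample mean at a set confidence after two filtering rounds, in either direction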;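 also: slope of fluorescence scaled to starting intensity during 10 to 20 s after thallium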
Insulin prom up = insulin promoter activators in MIN6 cells, imaging, high-content screening, mouse beta cells. MIN6 insulin promoter-GFP reporter; hits give high values. z-score at 5 µM. 190,000 compounds, 0.3% hits. AID 1625, 2009;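 active = z-score above 3 at 5 µM with at least 500 cells counted in the well; inconclusive = wells under 500 cells, flagged as cytotoxic or low count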
SKKanGAS inh = S. pyogenes SKKanGAS growth inhibitors in kanamycin, primary screen, streptokinase expression inhibitor project, SKKanGAS strain, BacTiter-Glo luminescence; 6 h; inhibition, % at 7.5 µM; 300,000 compounds, 1.3% hits;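 active = mean replicate score, as percent of positive control median, at least 50; inconclusive = mean below 50 but one replicate at or above 50; inactive = mean and every replicate below 50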;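 also: strain carries kanamycin resistance gene driven by streptokinase promoter and grows in 40 µg/ml kanamycin; loss of luminescence reflects streptokinase promoter inhibition or plain growth inhibition; 0% = median of DMSO wells and 100% = positive control at its reference dose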
The depositor's hits bear a star; i = inactive; ? = inconclusive; . = no result shown; + = active, no number. This is a sample that favours compounds with a hit; in the whole collection about 4.2% have one here.

SMILES	WT yeast gro inh	Autophagy HCS	Rad51 HR inh	KCC2 mod	Insulin prom up	SKKanGAS inh
Cc1ccc(/C=N\NC(=O)c2ccc3c(c2)OCO3)o1	.	.	.	.	.	0
CCN1CCN(C(=O)CS(=O)Cc2nc(-c3cccc(C)c3)oc2C)CC1 (centres undefined)	.	.	.	.	.	-2
O=C(NN=C1CCCC1)c1cccc(Br)c1	.	.	.	.	.	-1
CCCOc1ccc(C(=O)NC(=S)N2CCN(c3cc4c(cc3F)c(=O)c(C(=O)O)cn4CC)CC2)cc1	.	.	.	.	.	91*
CC1CCN(C2CCN(S(=O)(=O)c3ccc(C(F)(F)F)cc3)CC2)CC1	.	.	.	.	.	0
CCN(CC)CC(C)OC(=O)c1ccccc1Cl (centres undefined)	2	+	-11	-0.11	-0.09	-6
CCCCN(CCCC)S(=O)(=O)c1ccc(C(=O)Nc2nnc(COC)o2)cc1	38	i	7	0.62	-0.05	92*
CNC(=S)N(CCc1c(C)[nH]c2ccc(C)cc12)Cc1ccco1	16	i	.	-0.4	0.05	4
CSc1cccc(NC(=S)N(CCCN2CCCC2)Cc2cccn2Cc2ccc(Cl)cc2)c1	74*	i	-4	0.88	-1.3	-7
Cc1cc(C(=O)CN2C(=O)NC3(CCCCC3)C2=O)c(C)n1C	-15	i	-3	1.3	0.93	2
Cc1scc(-c2n[nH]c(=S)n2Cc2ccccc2)c1C	71*	i	14	5.7	0.12	10
CCN(CC(=O)NCc1cccs1)c1ccc(S(=O)(=O)N2CCN(C)CC2)cn1	.	.	9	.	0.25	3
C[C@@H]1C=C(C(=O)N2CCN(Cc3ccccc3)CC2)O[C@H](OCc2ccc(CO)cc2)C1	-4	i	-2	-1.9	-0.13	-1
CCCN(CCC)c1nc(-c2ccccn2)nc2ccccc12	.	.	.	.	.	97*
O=[N+]([O-])c1ccc(N/N=C\c2cccn2-c2ccccc2)nc1	61*	+	.	-0.37	0.7	6
O=C(COC(=O)c1c2c(nc3ccccc13)CCCCC2)c1ccc(Cl)s1	51	i	-3	0.26	-1.2	26
CN=C1c2cc3cc(OC)ccc3n2CCN1Cc1ccccc1	1	+	.	.	-0.98	-2
CSc1ccc(CN(C)CC(=O)Nc2ccc(C)cc2Br)cc1	62*	i	6	-0.78	-0.39	3
O=C(N/N=C/C1CC=CCC1)c1cc(-c2cccnc2)nc2ccccc12 (centres undefined)	-7	i	0	-0.012	-0.41	-6
C/C(=N/NC(=O)c1cccs1)c1ccc(NC(=O)COc2ccc(Cl)cc2Cl)cc1	1	+	-6	-1.9	0.8	2
Cc1cc(Cl)ccc1OC(C)C(=O)Nc1ccc(S(=O)(=O)Nc2cnc3ccccc3n2)cc1 (centres undefined)	8	i	-3	-1	0.42	67*
O=C(CN1C(=O)COc2ccc(S(=O)(=O)N3CCCCC3)cc21)NCc1ccc(F)cc1	.	.	.	.	.	103*
COCCn1ccc2c(OCC(=O)Nc3cccc(NC(C)=O)c3)cccc2c1=O	.	.	.	.	.	3
Cc1ccc(NC(=O)CSc2nc(=O)n(CCN(C)C)c3c2CCCC3)cc1Cl	.	.	.	.	.	-16
Cc1nc(SCC(=O)Nc2ccc(F)cc2)c2oc3ccccc3c2n1	-10	i	0	0.22	-0.6	10
SMILES	WT yeast gro inh	Autophagy HCS	Rad51 HR inh	KCC2 mod	Insulin prom up	SKKanGAS inh
Cc1ccc(S(=O)(=O)c2nc(-c3cccs3)oc2NCCCN(C)C)cc1	-5	i	.	0.85	-5.5	-16
Cc1cccc2c1N(CCCOc1ccccc1)C(=O)C2=O	-1	i	-3	0.64	-0.27	-5
COCCCN(CC(=O)Nc1ccc(N2CCOCC2)cc1)S(=O)(=O)c1ccccc1	-2	i	12	-0.035	-0.16	-2
Cc1nc(N2CCC(C)CC2)c2c(C)c(C(=O)Nc3ccc(C(F)(F)F)cc3)sc2n1	32	i	-1	-0.075	0.02	75*
c1ccc(OCCSc2nnnn2-c2ccccc2)cc1	19	i	8	-3.8*	-0.16	8
CCc1[nH]nc2c1C(c1ccc(Br)s1)C(C#N)=C(N)O2 (centres undefined)	12	i	5	-4.4*	-0.59	.
O=C(COC(=O)[C@@H]1CC(O)CN1S(=O)(=O)c1ccc2c(c1)OCCO2)NCc1ccc(F)cc1 (some centres undefined)	-10	i	2	-1.4	0.45	-11
CCCCCCCC(=O)NNC(=O)c1c(O)c2ccccc2n(CCC)c1=O	7	i	.	.	-0.14	111*
CC(C)CNS(=O)(=O)c1ccc(S(=O)(=O)N2CCCN(Cc3ccccc3)C2)cc1	83*	i	-6	-0.02	-1.9	-9
O=Nc1c2cc(-c3ccccc3)[nH]nc-2c2ccccc12	58	i	9	.	1.2	?
Cc1nc(NCc2ccc3c(c2)OCO3)c2nnn(Cc3ccccc3)c2n1	-11	+	-3	1.4	-0.59	3
O=C(NC(=S)N1CCCCCC1)c1ccc(Cl)cc1Cl	46	i	.	88*	-0.53	23
Cc1cccc(C(=O)NC(=S)Nc2ccccc2C(F)(F)F)c1	-7	i	.	19*	-0.42	1
Cc1ccc(CN2CCN(Cc3cccc4nccnc34)CC2CCO)cc1 (centres undefined)	.	.	.	-0.32	-0.07	16
COc1cccc(C2=NOC(C(=O)NCC3CCCO3)C2)c1 (centres undefined)	-20	i	7	.	-0.08	-3
CCCCn1c(N)c(N(CC(C)C)C(=O)CCCn2c(=O)oc3ccccc32)c(=O)[nH]c1=O	.	.	.	.	.	-6
C=CCNC(=S)NNC(=O)COc1ccc2cc(Br)ccc2c1	59*	i	-1	-1.5	-0.95	-10
CN1C(=O)/C(=C\c2ccccc2F)Sc2ccc(C(=O)NC3CCN(Cc4ccccc4)CC3)cc21	.	.	.	.	.	83*
Cc1cc(C)cc(C(=O)N2CC(=O)Nc3ccccc32)c1	18	+	5	1.2	-2.4	-2
O=C1NCCSC1c1ccccc1 (centres undefined)	.	.	.	.	.	-2
Cc1nc2cc(C(=O)OCC(=O)NC3CCS(=O)(=O)C3)ccc2n1-c1ccccc1 (centres undefined)	-11	i	3	.	.	5
O=C(NC(=S)Nc1ccc(N2CCCCC2)c(Cl)c1)c1cccs1	.	i	5	32*	.	42
COc1ccc(-n2ncc3c2CC(C)(C)CC3NC(=O)c2cn[nH]c2)cc1 (centres undefined)	.	.	.	.	.	-3
O=C(Cn1nc(Cc2ccncc2)c2ccccc2c1=O)N1CCc2ccccc2C1	6	.	.	-3.7*	1.9	.
Cc1nc2c(=O)n(C)c(=O)n(C)c2nc1Cl	58*	i	6	-1.1	-0.6	-8
